# Measurements pooled from the literature.
# Lines come from different studies, so protocols differ.
# Target: Cyclin-dependent kinase 13 (CDK13, Homo sapiens, UniProt Q14004)
SMILES,effect on,technique,concentration,remaining binding [%]
O=C(NCC1CCOCC1)c1n[nH]cc1NC(=O)c1c(F)cccc1F,binding,competition with immobilised ligand,1 µM,66
N#CC1(c2ccccn2)CCN(Cc2cc(C(=O)N3CCCC3)c(=O)n3ccccc23)CC1,cell-free assay,competition with immobilised ligand,1 µM,100
COc1ccnn2ncc(-c3ccnc(N(C)C)n3)c12,binding,,1 µM,69
O=C(c1ccc(Nc2ncc(Cl)c(-c3cc4ccccc4s3)n2)cc1)N1CCC(N2CCCC2)CC1,binding,competition with immobilised ligand,1 µM,36
C[C@H]1CCN(c2nccc(-c3cnn4ncccc34)n2)C1,binding,,1 µM,84
O=C(c1ccc(Nc2ncc(Cl)c(-c3ccc(Cl)s3)n2)cc1)N1CCC(N2CCCC2)CC1,binding,competition with immobilised ligand,1 µM,18
O=C(Nc1cccnn1)N1CCC(=Cc2cccc(Oc3ccc(C(F)(F)F)cn3)c2)CC1,cell-free assay,competition with immobilised ligand,1 µM,100
c1cnn2ncc(-c3ccnc(N4CCC45COC5)n3)c2c1,binding,,1 µM,87
CC(=O)c1c(NS(C)(=O)=O)c2cc(-c3ccc(Cl)cc3)c(-c3ccc(Cl)cc3Cl)nc2n(C)c1=O,cell-free assay,competition with immobilised ligand,1 µM,96
COc1ncc2cc3ccccc3nc2c1C#N,cell-free assay,competition with immobilised ligand,5 µM,92
COc1cnc(Nc2cccc(S(N)(=O)=O)c2)nc1N1CCN(c2ccccc2)CC1,binding,competition with immobilised ligand,1 µM,21
O=C(O)[C@H]1[C@H](Cn2nnc3ccccc3c2=O)CC[C@@H]1C(=O)c1ccc(OCCC2CCOCC2)cc1,cell-free assay,competition with immobilised ligand,1 µM,93
CC1CCCN1c1nccc(-c2cnn3ncccc23)n1 (stereo not drawn),binding,,1 µM,100
CN(C)C(=O)Cn1cc(-c2nc([C@@](C)(c3ccc(-c4cnc(N)nc4)cc3)C3CC3)no2)cn1,cell-free assay,competition with immobilised ligand,1 µM,83
N[C@@H]1CCN(c2nccc(-c3cnn4ncccc34)n2)C1,binding,,1 µM,54
Cc1c(C(=O)O)cc(-c2ccc(C3CCNCC3)cc2)c2ccc(-c3ccc(C(F)(F)F)cc3)cc12,binding,competition with immobilised ligand,1 µM,100
O=C(c1ccc(Nc2nccc(-c3cc4ccccc4s3)n2)cc1)N1CCC(N2CCCC2)CC1,binding,competition with immobilised ligand,1 µM,92
FC(F)(F)Oc1cccc(-c2cnc3ccc(-c4ccncc4)nn23)c1,cell-free assay,competition with immobilised ligand,5 µM,99
